The source of these data is ChEMBL document CHEMBL1149787, “Synthesis and cannabinoid activity of 1-substituted-indole-3-oxadiazole derivatives: novel agonists for the CB1 receptor” (Eur J Med Chem, 2008).

The target in assay [1] is Cannabinoid receptor 1 (Mus musculus) (UniProt P47746). Kind of assay: Agonist activity at CB1 receptor in electrically-stimulated Swiss mouse vas deferens at 1.0 uM. It counts as functional, tissue-based. In short, it runs like this:
(§1)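 Electrically stimulated mouse vas deferens. Prostatic end tied between parallel field electrodes, epididymal end attached to an isometric force transducer. Tissue stretched by 0.5 g force, equilibrated 10 min, then stimulated with trains of three pulses (4 Hz, 0.5 ms, 100 V) every 20 s. Effect taken as % decrease of pre-drug twitch force; single concentrations expressed relative to vehicle.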

The target of assay [2] is Cannabinoid receptor 1 (Rattus norvegicus, UniProt P20272). Kind of assay: (§2) Displacement of [3H]SR141716A from CB1 receptor in Sprague-Dawley rat cerebellum membrane. Format: tissue-based. In general terms: Displacement assays read how much labelled ligand stays bound in the presence of the test substance.
Assay [3] deals with Cannabinoid receptor 1 (Mus musculus) (UniProt P47746). Kind of assay: Agonist activity at CB1 receptor in electrically-stimulated Swiss mouse vas deferens. It counts as functional, tissue-based. In outline: as §1
For assay [4], the target named is T1, Cannabinoid receptor 2 (Rattus norvegicus, UniProt Q9QZN9).
T1 sequence (Q9QZN9 whole entry): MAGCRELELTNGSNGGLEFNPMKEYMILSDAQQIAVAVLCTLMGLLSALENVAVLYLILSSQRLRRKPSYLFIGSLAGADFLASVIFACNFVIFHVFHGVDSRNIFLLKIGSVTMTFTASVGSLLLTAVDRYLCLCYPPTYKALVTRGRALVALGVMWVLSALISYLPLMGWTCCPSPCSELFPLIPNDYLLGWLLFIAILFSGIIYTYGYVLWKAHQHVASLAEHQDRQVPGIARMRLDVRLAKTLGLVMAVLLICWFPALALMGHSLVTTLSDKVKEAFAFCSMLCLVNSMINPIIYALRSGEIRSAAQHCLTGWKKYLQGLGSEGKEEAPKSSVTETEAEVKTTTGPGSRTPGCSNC
Description: (§3) Displacement of [3H]WIN-55212-2 from CB2 receptor in Sprague-Dawley rat spleen membrane. Format: cell membranes.

Assay [5] concerns the target T2, Cannabinoid receptor 2 (Rattus norvegicus) (UniProt Q9QZN9).
T2 sequence (whole entry): T1 sequence (Q9QZN9 whole entry)
The assay is described as §3. Format: cell membranes.

Assay [6] can be described thus: Selectivity for CB2 receptor over CB1 receptor.
Assay [7] deals with Cannabinoid receptor 1 (Rattus norvegicus) (UniProt P20272). The assay is described as §2. Format: tissue-based.
Assay [8] deals with Cannabinoid receptor 1 (Homo sapiens, UniProt P21554). Description: Agonist activity at CB1 receptor. Format: functional.
Assay [9] concerns the target Cannabinoid receptor 2 (Homo sapiens, UniProt P34972). Kind of assay: Activity at CB2 receptor.
Assay [10] has as its target T2, Cannabinoid receptor 2 (Rattus norvegicus). Kind of assay: Displacement of [3H]WIN-55212-2 from CB2 receptor in Sprague-Dawley rat spleen membrane at 10 uM. It counts as cell membranes. In short, it runs like this: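 Spleen membranes from Sprague Dawley rats (supernatant spun at 23,800g, pellet kept) in tris-HCl pH 7.4 with MgCl2 and EGTA. 30.0 µg protein per tube with 1.0 mg/mL BSA, 0.2 nM [3H]WIN-55,212-2 and test drug, triplicate, 30 °C for 90 min. Nonspecific binding defined with 1.0 µM unlabelled WIN-55,212-2. Filtration, scintillation counting, nonlinear regression; means of at least four estimates.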

pIC50, pKi: −log10 of the molar value. The source made the active and inactive calls. The rule behind the calls is not given here.

Cannabinoid receptor 1 (Mus musculus), sequence (P47746 whole entry): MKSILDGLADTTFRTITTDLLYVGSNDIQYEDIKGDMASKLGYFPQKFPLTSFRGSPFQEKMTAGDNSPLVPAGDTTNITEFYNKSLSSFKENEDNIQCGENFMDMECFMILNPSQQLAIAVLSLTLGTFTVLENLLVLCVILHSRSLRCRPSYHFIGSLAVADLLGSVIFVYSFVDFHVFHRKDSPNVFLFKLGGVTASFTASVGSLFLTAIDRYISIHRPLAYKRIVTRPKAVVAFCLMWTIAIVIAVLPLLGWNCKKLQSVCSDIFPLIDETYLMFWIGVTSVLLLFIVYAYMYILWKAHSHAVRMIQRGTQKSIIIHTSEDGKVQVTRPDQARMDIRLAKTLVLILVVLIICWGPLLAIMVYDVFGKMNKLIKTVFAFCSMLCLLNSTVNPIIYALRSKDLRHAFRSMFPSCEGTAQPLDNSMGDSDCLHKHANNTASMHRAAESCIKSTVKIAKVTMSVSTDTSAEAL
Cannabinoid receptor 1 (Rattus norvegicus, UniProt P20272), sequence (P20272 whole entry): as the sequence (P47746 whole entry) above, with D95E counted along it
Cannabinoid receptor 1 (Homo sapiens, UniProt P21554), sequence (P21554 whole entry): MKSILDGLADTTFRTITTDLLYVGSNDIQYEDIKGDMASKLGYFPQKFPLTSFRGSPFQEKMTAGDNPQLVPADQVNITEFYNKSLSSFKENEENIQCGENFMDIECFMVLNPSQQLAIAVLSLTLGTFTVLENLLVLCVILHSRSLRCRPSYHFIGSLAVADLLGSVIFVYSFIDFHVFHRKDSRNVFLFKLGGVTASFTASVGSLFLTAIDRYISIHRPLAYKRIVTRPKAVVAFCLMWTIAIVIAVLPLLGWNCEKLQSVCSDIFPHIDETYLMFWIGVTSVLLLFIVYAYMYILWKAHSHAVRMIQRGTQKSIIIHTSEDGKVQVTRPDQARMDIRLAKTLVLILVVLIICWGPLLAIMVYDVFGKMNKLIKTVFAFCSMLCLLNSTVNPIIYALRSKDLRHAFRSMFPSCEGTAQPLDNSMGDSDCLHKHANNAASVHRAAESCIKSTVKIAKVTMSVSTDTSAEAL
Cannabinoid receptor 1 (Rattus norvegicus), sequence (P20272 whole entry): as the sequence (P47746 whole entry) above, with D95E counted along it
Cannabinoid receptor 2 (Homo sapiens, UniProt P34972), sequence (P34972 whole entry): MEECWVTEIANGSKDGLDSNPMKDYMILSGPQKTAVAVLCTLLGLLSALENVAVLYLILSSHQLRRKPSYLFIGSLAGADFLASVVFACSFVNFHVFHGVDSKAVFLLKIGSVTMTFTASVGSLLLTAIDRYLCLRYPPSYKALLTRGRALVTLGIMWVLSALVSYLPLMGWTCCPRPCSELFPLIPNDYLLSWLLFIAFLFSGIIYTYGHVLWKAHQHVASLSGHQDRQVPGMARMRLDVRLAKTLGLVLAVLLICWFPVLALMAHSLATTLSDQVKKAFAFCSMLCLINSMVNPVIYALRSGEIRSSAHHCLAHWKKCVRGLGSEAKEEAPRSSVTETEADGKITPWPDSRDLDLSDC

For orientation: inhibition means the drop in the measured response relative to a control, in per cent. The term pIC50 denotes −log10 of the IC50, conventionally taken in molar units. Higher therefore signals a low IC50. Regarding `O=C1NC(Cn2cc(-c3nc(Cc4ccccc4)no3)c3ccccc32)CO1` (stereo unspecified), the inhibition in [1] was 15.8%. In addition, the negative-log IC50 (pIC50) on Cannabinoid receptor 1 [2] is 5.21. For `COc1ccc(Cc2noc(-c3cn(CCN4CCOCC4)c4ccccc34)n2)cc1`, in assay [1], the inhibition was 39.2%. For `c1ccc2cc(Cc3noc(-c4cn(CCN5CCCC5)c5ccccc45)n3)ccc2c1`, the inhibition in assay [1] came out at 78.6%. Consider `Brc1ccc(Cc2noc(-c3cn(CCN4CCOCC4)c4ccccc34)n2)cc1`, for which, in assay [1], the inhibition was 58%. The molecule further gave a pIC50 at Cannabinoid receptor 1 [2] of 5.21. As to `c1ccc(Cc2noc(-c3cn(CCN4CCOCC4)c4ccccc34)n2)cc1`, in [3], the agonist potency (pEC50) was determined as 7. In addition, the pIC50 is 5.58 at Cannabinoid receptor 1 [2] and 5.96 on Cannabinoid receptor 2 [4]. On to `O=C(O)CCCCn1cc(-c2nc(Cc3ccc4ccccc4c3)no2)c2ccccc21`, for which the inhibition in assay [1] came out at 53.6%.

Regarding `CC(=O)Oc1cn(CCN2CCOCC2)c2ccccc12`, in [1], the inhibition stood at 81.8%. Take `c1ccc(-c2noc(-c3cn(CCN4CCOCC4)c4ccccc34)n2)cc1`: in [3], the agonist potency (pEC50) is 6.47. The pIC50 on Cannabinoid receptor 1 [2] is 6.60; at Cannabinoid receptor 2 [4] it was 5.39.

Turning to `O=C(c1nc(-c2ccccc2)no1)c1cn(CCN2CCOCC2)c2ccccc12`, the inhibition in assay [1] is 44.3%. Also, in assay [5], the result was inactive. Turning to `COc1ccc2c(c1)c(CCN1CCOCC1)c(C)n2C(=O)c1cccc(Cl)c1Cl`, the Selectivity ratio in assay [6] stood at 160. On to `c1csc(Cc2noc(-c3cn(CCN4CCOCC4)c4ccccc34)n2)c1`, for which, in assay [1], the inhibition was 81%. At Cannabinoid receptor 1 [2], this molecule showed a pIC50 of 5.17. `c1ccc(Cc2noc(-c3cn(CCN4CCOCC4)cn3)n2)cc1`: in [1], the inhibition was found to be 46.8%. Further, the result in assay [7] was inactive. In the case of `c1ccc(Cc2noc(-c3cn(CCN4CCCC4)c4ccccc34)n2)cc1`, the agonist potency (pEC50) in assay [3] was determined as 7.2. `COc1ccc(C(=O)c2c3n(c4ccccc24)C(CN2CCOCC2)CC3)cc1` (stereo unspecified) had a pIC50 on Cannabinoid receptor 1 [8] of 9.49.

For the molecule `c1ccc2cc(Cc3noc(-c4cn(CCN5CCOCC5)c5ccccc45)n3)ccc2c1`, the inhibition in assay [1] worked out at 95.6%. With `CCOC(=O)CCCCn1cc(-c2nc(Cc3ccc4ccccc4c3)no2)c2ccccc21`, the inhibition in assay [1] was 41.6%. What is called pKi is the negative decadic logarithm of the Ki, by convention in mol/L. High values mean a low Ki, low ones a high Ki. In the case of `Cc1c(CCN2CCOCC2)c2ccccc2n1C(=O)c1cccc2ccccc12`, the pKi at Cannabinoid receptor 2 [9] was 8.07. Moreover, the Selectivity ratio in assay [6] amounted to 160. On to `O=C(Cn1cc(-c2nc(-c3ccccc3)no2)c2ccccc21)N1CCOCC1`, for which the inhibition in assay [1] is -5.29%. Moreover, the outcome in [5] was inactive. As for `O=C(Cn1cc(-c2nc(Cc3ccccc3)no2)c2ccccc21)N1CCOCC1`, in assay [1], the inhibition was 17%. Besides, the outcome in [5] was inactive.

On to `Clc1ccccc1Cc1noc(-c2cn(CCN3CCOCC3)c3ccccc23)n1`, for which the inhibition in assay [1] worked out at 95%. At Cannabinoid receptor 1 [2], this molecule showed a pIC50 of 5.13. The molecule `CCCCC(C)(C)c1cc(O)c2c(c1)OC(C)(C)[C@H]1CC=C(CO)C[C@H]21` showed a pIC50 at Cannabinoid receptor 1 [2] of 5.49.

With `c1ccc(Cc2noc(-c3cn(CCN4CCCCC4)c4ccccc34)n2)cc1`, the agonist potency (pEC50) in [3] is 5.6. Also, the pIC50 at Cannabinoid receptor 1 [2] was 5.25. In the case of `COc1ccc(C(=O)c2c(C)n(CCN3CCOCC3)c3ccccc23)cc1` [PRAVADOLINE], the pIC50 at Cannabinoid receptor 1 [8] was 6.34. In the case of `CCCCCn1cc(-c2nc(Cc3ccccc3)no2)c2ccccc21`, the inhibition in [1] was determined as 100%. The molecule also had a pIC50 at Cannabinoid receptor 1 [2] of 5.06.

In the case of `c1ccc(CCc2noc(-c3cn(CCN4CCOCC4)c4ccccc34)n2)cc1`, the inhibition in assay [1] came to 90%. At Cannabinoid receptor 1 [2], this molecule gave a pIC50 of 5.17. Consider `c1ccc(-c2ccc(-c3noc(-c4cn(CCN5CCOCC5)c5ccccc45)n3)cc2)cc1`, for which the inhibition in assay [1] was 11.4%; in assay [10] it was 14%. On Cannabinoid receptor 1 [2], this molecule showed a negative logarithm of the IC50 (pIC50) of 5.82. On to `O=C(Cn1cc(-c2nc(Cc3ccccc3Cl)no2)c2ccccc21)N1CCOCC1`, for which the result in assay [7] was inactive.

Regarding `O=C(c1nc(Cc2ccccc2)no1)c1cn(CCN2CCOCC2)c2ccccc12`, the inhibition in assay [1] was 22.4%.
